Assay results of several laboratories.
Lines come from different studies, so protocols differ.

| SMILES | test system | conditions | quantity | result |
| --- | --- | --- | --- | --- |
| CC(C)Oc1c(NC(=O)c2ccc(NC(=O)[C@H](CC(N)=O)NC(=O)c3ccc(NC(=O)c4ccc(C#N)cc4)cc3)cc2)ccc(C(=O)Nc2ccc(C(=O)O)cc2)c1O | male CD-1 mouse, plasma | subcutaneous, 5 mg/kg, single dose | CL/F | 163 mL/min/kg |
| C#Cc1cnc2nc(O)n(C(CC)CC)c2n1 | male beagle dog, plasma | intravenous, 1 mg/kg | clearance | 4.3 mL/min/kg |
| Cc1ccc2cncc(N3CCc4c(cc(Cn5ccnc5)cc4-c4cn(C)nc4C(F)(F)F)C3=O)c2c1 | male CD-1 mouse, plasma | intravenous, 3 mg/kg | C0 | 5480 ng/mL |
| Oc1c(-n2ccnn2)cnn1-c1cc(N2CCOCC2)ncn1 | female dog, blood | intravenous, 3 mg/kg | clearance | 18.3 mL/min/kg |
| CC(C)(C)c1ccc(O)c(CN(Cc2cc(C(C)(C)C)ccc2O)C2CCC(NC(N)=O)CC2)c1 (stereo not shown) | male C57BL/6 mouse, plasma | intraperitoneal, 5 mg/kg, single dose | clearance | 15.7 mL/min/kg |
| COc1ccc(C(O)COc2ccc(-c3csc(-c4ccc(OCC(O)c5ccc(OC)c(OC)c5)cc4)n3)cc2)cc1OC (stereo not shown) | C57BL/6 mouse, plasma | intravenous, 3 mg/kg | C0 | 5280 ng/mL |
| CCc1cc(C(=O)NC)c2nccc(N3CCc4c(cc(Cn5ccnc5)cc4-c4cn(C)nc4C(F)(F)F)C3=O)c2c1 | male Sprague-Dawley rat, plasma | oral, 100 mg/kg, single dose | Tmax | 1.3 h |
| COc1ccnc(CNC(=O)c2cn(Cc3ccc(Cn4ccccc4=O)cc3)nc2C(F)(F)F)c1F | male beagle dog, plasma | oral, 1 mg/kg | Cmax | 200 ng/mL |
| C=CC(=O)N1CC2CC(n3nc(-c4ccc(C(=O)Nc5ccccn5)cc4)c4c(N)ncnc43)CC2C1 (stereo not shown) | male Wistar rat, plasma | oral, 100 mg/kg | Tmax | 4 h |
| COCc1nn(Cc2ccc(Cn3ccccc3=O)cc2)cc1C(=O)NCc1nccc(OC)c1F | male beagle dog, plasma | oral, 1 mg/kg | Cmax | 284 ng/mL |
| CC[C@@H]1CN(C(=O)NCC(F)(F)F)C[C@@H]1c1cnc2cnc3[nH]ccc3n12 | beagle dog, plasma | oral, 1 mg/kg, single dose | Cmax | 89.4 ng/mL |
| O=C(NCCN1CCCC1)c1cc(-c2ccc(CN3CCOCC3)cc2)nc2ccc(F)cc12 | male beagle dog, blood | oral, 3 mg/kg | Cmax | 27 ng/mL |
| COc1ccc2nccc(N3CCc4c(cc(Cn5ccnc5)cc4-c4cn(C)nc4C(F)(F)F)C3=O)c2c1 | male CD-1 mouse, plasma | intravenous, 3 mg/kg | C0 | 3430 ng/mL |
| CCn1c(=O)c(-c2cc(NC(=O)Nc3ccccc3)c(F)cc2Br)cc2cnc(NC)cc21 | beagle dog, plasma | oral, 5 mg/kg, single dose | CL/F | 21 mL/min/kg |
| CNC(=O)c1cc(OC)cc2c(N3CCc4c(cc(Cn5ccnc5)cc4-c4cn(C)nc4C(F)(F)F)C3=O)ccnc12 | male CD-1 mouse, plasma | intravenous, 3 mg/kg | C0 | 8370 ng/mL |
| COc1cc2c3c(n(CCCN4CCOCC4)c(=O)c2cc1OC)-c1cc2c(cc1C3=O)OCO2 | male beagle dog, plasma | intravenous, 100 mg/m², infusion | Cmax | 461 ng/mL |
